According to ChEMBL document CHEMBL5661979, “Pharmacological inhibition of BMK1 suppresses tumor growth through promyelocytic leukemia protein” (Cancer Cell, 2010):
Active and inactive are the calls of the source. The calls are words filed in the database; no cut-off is given here.

Key:
[1] = target: T1, Non-receptor tyrosine-protein kinase TNK1 (Homo sapiens) (UniProt Q13470); assay: Inhibition of TNK1 (unknown origin) assessed as remaining activity at 10 uM by ATP-competition binding assay relative to control
T1 sequence (whole entry): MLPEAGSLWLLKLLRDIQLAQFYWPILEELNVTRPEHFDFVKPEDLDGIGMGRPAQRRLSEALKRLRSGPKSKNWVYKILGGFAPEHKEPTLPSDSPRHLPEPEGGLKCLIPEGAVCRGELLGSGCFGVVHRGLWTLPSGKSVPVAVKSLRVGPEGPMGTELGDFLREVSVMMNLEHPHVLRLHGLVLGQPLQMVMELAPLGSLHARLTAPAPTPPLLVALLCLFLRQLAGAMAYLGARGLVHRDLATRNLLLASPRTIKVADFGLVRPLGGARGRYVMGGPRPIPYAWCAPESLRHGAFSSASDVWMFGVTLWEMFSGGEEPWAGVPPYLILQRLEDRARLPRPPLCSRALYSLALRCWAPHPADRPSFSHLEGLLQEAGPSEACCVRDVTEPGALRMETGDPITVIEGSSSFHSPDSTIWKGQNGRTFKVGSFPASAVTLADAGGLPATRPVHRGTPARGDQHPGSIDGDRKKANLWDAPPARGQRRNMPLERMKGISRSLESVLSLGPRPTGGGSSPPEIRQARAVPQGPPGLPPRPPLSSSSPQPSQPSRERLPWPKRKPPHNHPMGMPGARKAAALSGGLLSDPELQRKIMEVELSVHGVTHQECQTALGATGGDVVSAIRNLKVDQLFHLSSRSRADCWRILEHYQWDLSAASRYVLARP

[2] = target: Serine/threonine-protein kinase ATR (Homo sapiens, UniProt Q13535); assay: Inhibition of ATR in human HeLa cells lysate pre incubated for 15 mins followed by ATP acyl phosphate probe addition and measured after 10 mins by LC-MS/MS analysis; assay type: subcellular
Summary of the method: (§1)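 KiNativ-type profiling in HeLa lysate (5 mg/mL total protein). Lysate preincubated 15 min with inhibitor at 50, 10, 2, 0.8 or 0 μM, then ATP or ADP acylphosphate probe added (5 μM final) for 10 min. Reaction stopped with urea and analysed by targeted MS, using up to four fragment ions per kinase peptide-probe conjugate. % inhibition calculated against untreated lysate. Duplicate reactions.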

[3] = target: MAP/microtubule affinity-regulating kinase 3 (Homo sapiens, UniProt P27448); assay: Inhibition of MARK3 in human HeLa cells lysate pre incubated for 15 mins followed by ATP acyl phosphate probe addition and measured after 10 mins by LC-MS/MS analysis; assay type: subcellular
[4] = target: EKC/KEOPS complex subunit TP53RK (Homo sapiens, UniProt Q96S44); assay: Inhibition of PRPK in human HeLa cells lysate pre incubated for 15 mins followed by ATP acyl phosphate probe addition and measured after 10 mins by LC-MS/MS analysis; assay type: subcellular
[5] = target: Mitogen-activated protein kinase kinase kinase 20 (Homo sapiens, UniProt Q9NYL2); assay: Inhibition of ZAK in human HeLa cells lysate pre incubated for 15 mins followed by ATP acyl phosphate probe addition and measured after 10 mins by LC-MS/MS analysis; assay type: subcellular
[6] = target: Serine/threonine-protein kinase B-raf (Homo sapiens, UniProt P15056); assay: Inhibition of BRAF in human HeLa cells lysate pre incubated for 15 mins followed by ADP acyl phosphate probe addition and measured after 10 mins by LC-MS/MS analysis; assay type: subcellular; summary of the method: as §1
[7] = target: Serine/threonine-protein kinase Chk2 (Homo sapiens, UniProt O96017); assay: Inhibition of CHK2 in human HeLa cells lysate at 10 uM pre incubated for 15 mins followed by ADP acyl phosphate probe addition and measured after 10 mins by LC-MS/MS analysis relative to control; assay type: subcellular; conditions: time 25.0 min
[8] = Inhibition of SRPK1/2 in human HeLa cells lysate at 10 uM pre incubated for 15 mins followed by ADP acyl phosphate probe addition and measured after 10 mins by LC-MS/MS analysis relative to control; conditions: 25 min, condition cancer
[9] = target: T2, Phosphatidylinositol 5-phosphate 4-kinase type-2 gamma (Homo sapiens) (UniProt Q8TBX8); assay: Inhibition of PIP5K2C LIP2 site in human HeLa cells lysate at 50 uM pre incubated for 15 mins followed by ATP acyl phosphate probe addition and measured after 10 mins by LC-MS/MS analysis relative to control; assay type: subcellular; conditions: time 25.0 min
T2 sequence (whole entry): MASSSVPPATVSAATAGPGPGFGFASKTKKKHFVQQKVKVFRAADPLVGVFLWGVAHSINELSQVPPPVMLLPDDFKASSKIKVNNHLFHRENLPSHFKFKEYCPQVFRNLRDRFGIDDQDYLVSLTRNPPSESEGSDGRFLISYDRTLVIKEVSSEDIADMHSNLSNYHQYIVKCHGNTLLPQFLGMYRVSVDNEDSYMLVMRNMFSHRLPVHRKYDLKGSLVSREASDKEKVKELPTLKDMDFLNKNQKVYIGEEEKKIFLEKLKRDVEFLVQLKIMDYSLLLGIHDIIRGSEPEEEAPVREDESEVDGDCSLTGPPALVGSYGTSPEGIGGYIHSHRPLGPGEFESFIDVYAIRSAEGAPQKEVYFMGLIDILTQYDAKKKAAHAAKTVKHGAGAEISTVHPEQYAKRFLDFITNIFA

[10] = target: Serine/threonine-protein kinase 24 (Homo sapiens, UniProt Q9Y6E0); assay: Inhibition of MST3 in human HeLa cells lysate at 50 uM pre incubated for 15 mins followed by ATP acyl phosphate probe addition and measured after 10 mins by LC-MS/MS analysis relative to control; assay type: subcellular; conditions: time 25.0 min
[11] = target: Mitogen-activated protein kinase kinase kinase 11 (Homo sapiens, UniProt Q16584); assay: Inhibition of MLK3 in human HeLa cells lysate at 2 uM pre incubated for 15 mins followed by ATP acyl phosphate probe addition and measured after 10 mins by LC-MS/MS analysis relative to control; assay type: subcellular; conditions: time 25.0 min
[12] = target: Ephrin type-B receptor 4 (Homo sapiens) (UniProt P54760); assay: Inhibition of EphB4 in human HeLa cells lysate at 2 uM pre incubated for 15 mins followed by ATP acyl phosphate probe addition and measured after 10 mins by LC-MS/MS analysis relative to control; assay type: subcellular; conditions: time 25.0 min
[13] = Toxicity in C57Bl/6 mouse assessed as effect on urea nitrogen level at 50 mg/kg, ip for 14 days (reference value: 22 mg/dl); assay type: organism-based; conditions: in vivo, 336 h, time 14 day
[14] = test system: HeLa; assay: Antitumor activity against human HeLa cells xenografted in NOD/SCID mouse assessed as reduction tumor growth at 50 mg/kg, ip administered for 28 days; assay type: functional, organism-based; conditions: time 28.0 day
Summary of the method: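 HeLa cells (5×10^5, in DMEM) were injected s.c. into the right flank of 6-week-old Nod/Scid mice on day 0. Dosing was 50 mg/kg i.p. twice daily, starting on day 1, 7 or 14 and continuing to day 28; controls received carrier. 6 mice per treated group. Tumors were measured every 2–3 days.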

Chain of Mitogen-activated protein kinase kinase kinase 11 (Q16584 whole entry, looked up): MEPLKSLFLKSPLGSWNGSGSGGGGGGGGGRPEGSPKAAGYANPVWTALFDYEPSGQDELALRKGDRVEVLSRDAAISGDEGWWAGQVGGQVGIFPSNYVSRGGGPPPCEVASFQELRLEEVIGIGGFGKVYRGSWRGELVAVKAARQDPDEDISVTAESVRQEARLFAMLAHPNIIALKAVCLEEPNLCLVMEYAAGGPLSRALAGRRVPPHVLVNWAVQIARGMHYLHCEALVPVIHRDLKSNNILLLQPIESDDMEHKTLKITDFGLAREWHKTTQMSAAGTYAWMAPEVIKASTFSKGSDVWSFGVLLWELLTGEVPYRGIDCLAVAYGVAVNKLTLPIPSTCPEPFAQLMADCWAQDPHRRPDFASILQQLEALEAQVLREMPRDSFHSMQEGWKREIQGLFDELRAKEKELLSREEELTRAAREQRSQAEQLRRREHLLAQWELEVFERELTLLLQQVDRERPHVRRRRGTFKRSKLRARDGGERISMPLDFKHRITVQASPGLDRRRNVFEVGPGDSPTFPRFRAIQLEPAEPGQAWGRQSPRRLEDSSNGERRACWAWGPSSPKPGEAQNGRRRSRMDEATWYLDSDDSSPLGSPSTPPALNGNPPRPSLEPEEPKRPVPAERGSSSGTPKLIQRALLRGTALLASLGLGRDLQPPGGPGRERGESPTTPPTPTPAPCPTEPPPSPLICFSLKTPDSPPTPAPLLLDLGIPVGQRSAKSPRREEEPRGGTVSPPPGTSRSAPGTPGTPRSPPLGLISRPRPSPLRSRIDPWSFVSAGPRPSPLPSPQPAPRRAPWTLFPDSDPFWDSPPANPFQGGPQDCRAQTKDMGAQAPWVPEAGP
Chain of EKC/KEOPS complex subunit TP53RK (Q96S44 whole entry, one chain of several): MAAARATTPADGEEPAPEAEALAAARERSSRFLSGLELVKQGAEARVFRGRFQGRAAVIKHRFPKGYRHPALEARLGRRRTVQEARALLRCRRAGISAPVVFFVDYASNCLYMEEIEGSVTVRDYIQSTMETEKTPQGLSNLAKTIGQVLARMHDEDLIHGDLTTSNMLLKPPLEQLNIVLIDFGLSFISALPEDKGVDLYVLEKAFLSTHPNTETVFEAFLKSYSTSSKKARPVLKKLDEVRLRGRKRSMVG
Chain of Mitogen-activated protein kinase kinase kinase 20 (Q9NYL2 whole entry): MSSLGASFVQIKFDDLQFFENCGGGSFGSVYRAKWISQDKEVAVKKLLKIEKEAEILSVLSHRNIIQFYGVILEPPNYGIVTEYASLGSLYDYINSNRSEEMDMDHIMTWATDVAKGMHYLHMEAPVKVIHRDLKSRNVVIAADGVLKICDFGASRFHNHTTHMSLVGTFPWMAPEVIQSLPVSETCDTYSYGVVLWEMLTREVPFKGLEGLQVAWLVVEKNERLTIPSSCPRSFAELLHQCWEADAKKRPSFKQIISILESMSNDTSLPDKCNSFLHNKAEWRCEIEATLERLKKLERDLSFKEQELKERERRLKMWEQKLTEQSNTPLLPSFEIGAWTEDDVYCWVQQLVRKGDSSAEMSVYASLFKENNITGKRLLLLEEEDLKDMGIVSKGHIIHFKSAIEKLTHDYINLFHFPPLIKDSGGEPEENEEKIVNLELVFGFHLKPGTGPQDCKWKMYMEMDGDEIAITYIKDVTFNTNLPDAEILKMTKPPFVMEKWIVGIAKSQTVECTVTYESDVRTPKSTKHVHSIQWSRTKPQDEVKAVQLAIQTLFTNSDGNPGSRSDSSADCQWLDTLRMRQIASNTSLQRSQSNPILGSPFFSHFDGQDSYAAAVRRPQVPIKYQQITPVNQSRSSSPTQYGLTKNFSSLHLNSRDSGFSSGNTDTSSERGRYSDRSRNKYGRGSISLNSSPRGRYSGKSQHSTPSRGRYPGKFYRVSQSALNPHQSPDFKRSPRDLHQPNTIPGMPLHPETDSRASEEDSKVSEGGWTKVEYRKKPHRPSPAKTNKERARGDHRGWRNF
Chain of Serine/threonine-protein kinase ATR (Q13535 whole entry, the tested form may be a part): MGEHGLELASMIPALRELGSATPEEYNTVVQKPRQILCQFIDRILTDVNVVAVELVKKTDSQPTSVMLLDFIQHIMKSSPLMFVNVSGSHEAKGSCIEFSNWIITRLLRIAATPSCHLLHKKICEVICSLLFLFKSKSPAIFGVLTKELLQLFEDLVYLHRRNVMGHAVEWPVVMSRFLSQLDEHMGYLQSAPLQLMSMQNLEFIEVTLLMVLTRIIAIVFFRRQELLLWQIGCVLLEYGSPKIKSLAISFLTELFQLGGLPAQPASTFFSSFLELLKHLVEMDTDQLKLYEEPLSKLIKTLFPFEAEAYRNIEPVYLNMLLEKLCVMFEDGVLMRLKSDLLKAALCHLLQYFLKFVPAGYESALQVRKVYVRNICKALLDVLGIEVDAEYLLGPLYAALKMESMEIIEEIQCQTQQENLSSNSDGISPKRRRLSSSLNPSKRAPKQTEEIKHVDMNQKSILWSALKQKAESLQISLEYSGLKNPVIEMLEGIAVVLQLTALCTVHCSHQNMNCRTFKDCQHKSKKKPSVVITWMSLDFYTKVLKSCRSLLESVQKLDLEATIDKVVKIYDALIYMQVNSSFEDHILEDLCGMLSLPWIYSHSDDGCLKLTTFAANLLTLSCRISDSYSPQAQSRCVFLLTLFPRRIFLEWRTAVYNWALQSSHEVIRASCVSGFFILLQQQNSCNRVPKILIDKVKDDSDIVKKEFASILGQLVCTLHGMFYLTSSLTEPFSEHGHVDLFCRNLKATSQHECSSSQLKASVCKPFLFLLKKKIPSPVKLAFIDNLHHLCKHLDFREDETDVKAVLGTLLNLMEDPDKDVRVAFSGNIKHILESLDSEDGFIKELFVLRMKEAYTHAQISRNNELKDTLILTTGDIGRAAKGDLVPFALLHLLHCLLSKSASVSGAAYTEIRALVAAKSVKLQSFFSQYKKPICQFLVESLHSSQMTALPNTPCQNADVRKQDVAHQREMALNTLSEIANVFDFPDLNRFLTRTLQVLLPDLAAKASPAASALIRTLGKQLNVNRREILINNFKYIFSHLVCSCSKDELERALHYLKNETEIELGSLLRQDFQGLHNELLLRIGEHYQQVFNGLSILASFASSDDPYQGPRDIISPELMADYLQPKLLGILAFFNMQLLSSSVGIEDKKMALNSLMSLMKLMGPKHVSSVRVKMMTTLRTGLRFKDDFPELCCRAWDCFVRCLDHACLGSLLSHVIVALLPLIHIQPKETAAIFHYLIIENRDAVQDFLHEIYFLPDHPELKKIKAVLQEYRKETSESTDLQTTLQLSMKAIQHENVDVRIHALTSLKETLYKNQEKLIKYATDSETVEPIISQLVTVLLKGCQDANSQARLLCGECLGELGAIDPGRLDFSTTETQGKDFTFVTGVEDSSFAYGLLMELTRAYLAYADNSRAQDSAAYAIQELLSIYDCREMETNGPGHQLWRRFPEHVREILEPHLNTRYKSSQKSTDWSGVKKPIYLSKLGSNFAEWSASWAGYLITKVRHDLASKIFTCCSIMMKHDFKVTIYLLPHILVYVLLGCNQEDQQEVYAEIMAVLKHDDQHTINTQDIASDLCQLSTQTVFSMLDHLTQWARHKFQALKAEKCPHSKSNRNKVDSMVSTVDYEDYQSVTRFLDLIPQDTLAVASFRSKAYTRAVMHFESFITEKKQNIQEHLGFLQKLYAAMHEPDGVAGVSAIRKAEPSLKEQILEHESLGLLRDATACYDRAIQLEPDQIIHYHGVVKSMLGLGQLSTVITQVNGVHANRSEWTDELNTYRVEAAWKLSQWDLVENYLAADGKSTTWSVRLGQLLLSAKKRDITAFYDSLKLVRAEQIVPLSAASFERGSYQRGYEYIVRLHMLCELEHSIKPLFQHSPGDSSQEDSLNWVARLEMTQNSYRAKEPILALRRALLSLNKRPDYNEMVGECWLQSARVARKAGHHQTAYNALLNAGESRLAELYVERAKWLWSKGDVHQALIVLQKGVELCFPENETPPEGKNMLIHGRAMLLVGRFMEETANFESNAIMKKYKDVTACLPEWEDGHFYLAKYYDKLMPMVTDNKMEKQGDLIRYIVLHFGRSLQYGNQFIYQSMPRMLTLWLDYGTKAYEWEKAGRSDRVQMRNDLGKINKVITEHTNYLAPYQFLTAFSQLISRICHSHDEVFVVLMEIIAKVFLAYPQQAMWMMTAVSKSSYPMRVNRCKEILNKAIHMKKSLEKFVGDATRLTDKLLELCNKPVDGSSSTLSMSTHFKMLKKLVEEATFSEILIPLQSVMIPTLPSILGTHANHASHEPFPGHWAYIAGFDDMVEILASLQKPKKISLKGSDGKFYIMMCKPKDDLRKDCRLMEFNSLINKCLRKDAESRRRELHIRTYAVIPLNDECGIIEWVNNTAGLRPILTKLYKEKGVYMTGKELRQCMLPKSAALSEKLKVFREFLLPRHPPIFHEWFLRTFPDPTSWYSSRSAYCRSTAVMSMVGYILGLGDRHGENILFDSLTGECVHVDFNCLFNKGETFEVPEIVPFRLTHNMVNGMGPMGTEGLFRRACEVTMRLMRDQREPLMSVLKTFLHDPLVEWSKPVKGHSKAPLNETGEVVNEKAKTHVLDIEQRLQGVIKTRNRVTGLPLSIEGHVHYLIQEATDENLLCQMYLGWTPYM
Chain of Serine/threonine-protein kinase Chk2 (O96017 whole entry): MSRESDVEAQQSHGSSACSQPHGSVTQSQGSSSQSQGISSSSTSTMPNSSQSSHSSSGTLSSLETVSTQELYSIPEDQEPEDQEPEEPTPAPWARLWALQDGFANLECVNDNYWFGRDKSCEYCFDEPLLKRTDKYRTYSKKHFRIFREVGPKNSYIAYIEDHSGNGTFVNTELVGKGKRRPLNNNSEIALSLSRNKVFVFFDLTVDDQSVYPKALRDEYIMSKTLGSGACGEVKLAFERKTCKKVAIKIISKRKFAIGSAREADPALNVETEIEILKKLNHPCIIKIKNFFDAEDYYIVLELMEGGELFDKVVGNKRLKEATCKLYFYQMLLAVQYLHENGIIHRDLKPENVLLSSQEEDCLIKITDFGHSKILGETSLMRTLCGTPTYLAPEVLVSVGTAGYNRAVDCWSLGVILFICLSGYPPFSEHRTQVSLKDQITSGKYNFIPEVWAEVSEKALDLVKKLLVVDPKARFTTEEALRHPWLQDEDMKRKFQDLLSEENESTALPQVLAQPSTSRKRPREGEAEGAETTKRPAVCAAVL

CCOc1cc(N2CCC(O)CC2)ccc1Nc1ncc2c(n1)N(C)c1ccccc1C(=O)N2C
Activity [1]: 7.8%
IC50 [2]: > 50 µM
IC50 [3]: > 50 µM
IC50 [4]: > 50 µM
IC50 [5]: > 50 µM
IC50 [6]: > 50 µM
inhibition [7]: 1.1%
inhibition at 10 µM [8]: -8.1%
inhibition [9]: 12.7%
inhibition [10]: -4.6%
inhibition [11]: 5.3%
inhibition [12]: -5.4%
Activity [13]: 31 mg/dL
Activity [14]: Active
